According to ChEMBL document CHEMBL1153481, “Chromane derivatives of small aromatic molecules: Chemoenzymatic synthesis and growth inhibitory activity on human tumor cell line LoVo WT” (Bioorg Med Chem, 2009):
pIC50: −log10 of the molar value. The source made the active and inactive calls. The rule behind the calls is not given here.

How the values were obtained:
Assay type in all cases: functional, cell-based
[1] = system: LoVo; test: Cytotoxicity against human wild type LoVo cells after 48 hrs by MTS assay
Procedure, shortened: (§1)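 LoVo WT human colon adenocarcinoma cells grown in D-MEM F12 with 10% FBS, penicillin/streptomycin, 37 °C, 5% CO2. Seeded 1 × 10^4 cells/well, medium replaced after 1 day with exposure medium containing test agents (0.1–300 µM; DMSO 0.3% or less). After 1–3 day exposure, MTS/PMS added for 2 h at 37 °C; formazan absorbance read at 490 nm. Viability expressed relative to DMSO-only controls.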

[2] = system: LoVo; test: Cytotoxicity against human wild type LoVo cells after 24 hrs by MTS assay; procedure, shortened: as §1
[3] = system: LoVo; test: Induction of apoptosis in human wild type LoVo cells assessed as increase in hyplodiploid cells after 24 hrs by flow cytometry
Procedure, shortened: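 Apoptosis measured in LoVo WT cells after 24 h exposure as the percentage of hypodiploid cells (loss of fragmented DNA), determined by flow cytometry.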

[4] = system: LoVo; test: Cytotoxicity against human wild type LoVo cells at 100 uM after 24 hrs by MTS assay; procedure, shortened: as §1

| Structure (SMILES) | pIC50 [1] | pIC50 [2] | Activity [3] | Activity [4] |
| --- | --- | --- | --- | --- |
| CC1(C)CCc2c(ccc3c4c(ccc23)OC(C)(C)CC4)O1 | 3.40 | 3.59 | inactive | – |
| CC1(C)CCc2cc(CCO)ccc2O1 | – | – | – | inactive |
| CC1(C)CCc2c(ccc3cc(O)ccc23)O1 | 4.56 | 4.46 | Active | – |
| Oc1ccc2cc(O)ccc2c1 | – | – | inactive | – |
